Reference: ChEMBL document CHEMBL4342410, “Design and Discovery of N-(3-(2-(2-Hydroxyethoxy)-6-morpholinopyridin-4-yl)-4-methylphenyl)-2-(trifluoromethyl)isonicotinamide, a Selective, Efficacious, and Well-Tolerated RAF Inhibitor Targeting RAS Mutant Cancers: The Path to the Clinic” (J Med Chem, 2020)

Assays:
[1] = Intrinsic clearance in human liver microsomes; format: ADME, Microsome; conditions: read-out: CLH
[2] = target: T1, RAF proto-oncogene serine/threonine-protein kinase (Homo sapiens, UniProt P04049); experiment: Inhibition of CRAF in human Calu6 cells assessed as reduction MEK phosphorylation measured after 1 hr by sandwich ELISA; format: cell-based
[3] = Apparent permeability across apical to basolateral side in human Caco2 cells at pH 7.4 by LC/MS/MS analysis; format: ADME, cell-based; conditions: Caco-2, pH 7.4
[4] = Apparent permeability across basolateral to apical side in human Caco2 cells at pH 7.4 by LC/MS/MS analysis; format: ADME, cell-based; conditions: Caco-2, pH 7.4
[5] = Stimulation of BRAF-CRAF dimerization in human HCT116 cells measured after 2 hrs by NanoBit luciferase complementation assay; format: cell-based; conditions: read-out: EC50
[6] = tested on: Serine/threonine-protein kinase B-raf (Homo sapiens), P15056 [V600E]; experiment: Binding affinity to human partial length BRAF V600E mutant (S429 to E741 residues) expressed in mammalian expression system at 1 uM by Kinomescan method relative to control
[7] = target: T1, RAF proto-oncogene serine/threonine-protein kinase; experiment: Binding affinity to wild-type human partial length CRAF (I330 to T640 residues) expressed in bacterial expression system at 1 uM by Kinomescan method relative to control
[8] = target: T1, RAF proto-oncogene serine/threonine-protein kinase; experiment: Binding affinity to wild-type human partial length CRAF (I330 to T640 residues) expressed in bacterial expression system by Kinomescan method
[9] = target: T2, Discoidin domain-containing receptor 2 (Homo sapiens, UniProt Q16832); experiment: Binding affinity to wild-type human partial length DDR2 (V555 to E855 residues) expressed in mammalian expression system by Kinomescan method
T2 sequence (Q16832 whole entry): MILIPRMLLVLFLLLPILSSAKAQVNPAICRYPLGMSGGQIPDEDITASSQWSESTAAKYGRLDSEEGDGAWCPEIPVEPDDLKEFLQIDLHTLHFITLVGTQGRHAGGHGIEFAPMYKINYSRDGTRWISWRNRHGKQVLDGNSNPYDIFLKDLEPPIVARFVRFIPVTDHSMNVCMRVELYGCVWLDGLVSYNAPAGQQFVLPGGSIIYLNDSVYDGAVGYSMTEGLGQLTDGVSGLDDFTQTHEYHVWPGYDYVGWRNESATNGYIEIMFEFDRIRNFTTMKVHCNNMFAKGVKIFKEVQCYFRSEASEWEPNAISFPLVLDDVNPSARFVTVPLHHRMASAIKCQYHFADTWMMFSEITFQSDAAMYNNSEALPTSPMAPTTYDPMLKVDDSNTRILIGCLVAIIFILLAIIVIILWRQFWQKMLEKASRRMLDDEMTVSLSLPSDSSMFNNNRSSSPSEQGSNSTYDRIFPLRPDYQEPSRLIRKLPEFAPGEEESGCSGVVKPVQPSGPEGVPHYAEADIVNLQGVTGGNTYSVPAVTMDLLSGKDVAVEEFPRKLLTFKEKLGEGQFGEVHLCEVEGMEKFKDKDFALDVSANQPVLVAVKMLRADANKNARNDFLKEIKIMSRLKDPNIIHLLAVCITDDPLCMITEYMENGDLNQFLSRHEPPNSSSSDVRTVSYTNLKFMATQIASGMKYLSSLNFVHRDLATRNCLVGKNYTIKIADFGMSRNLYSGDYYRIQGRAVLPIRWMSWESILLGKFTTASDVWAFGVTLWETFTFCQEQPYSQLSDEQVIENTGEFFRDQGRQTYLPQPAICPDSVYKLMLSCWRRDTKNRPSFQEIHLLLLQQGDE

[10] = Cmax in rat at 4 mg/kg, po; format: ADME, organism-based; set-up: dose 4 mg/kg, route oral; conditions: in vivo
[11] = Cmax in dog at 0.4 mg/kg, po; format: ADME, organism-based, Canis lupus familiaris; set-up: dose 0.4 mg/kg, route oral; conditions: in vivo
[12] = AUC (infinity) in rat at 4 mg/kg, po; format: ADME, organism-based; set-up: dose 4 mg/kg, route oral, time infinity; conditions: in vivo
[13] = Clearance in mouse at 2 mg/kg, iv or 4 mg/kg, po; format: ADME, organism-based; conditions: in vivo
[14] = Clearance in rat at 2 mg/kg, iv or 4 mg/kg, po; format: ADME, organism-based; conditions: in vivo
[15] = Oral bioavailability in dog at 0.4 mg/kg; format: ADME, organism-based, Canis lupus familiaris; conditions: in vivo
[16] = tested on: Calu-6; experiment: Antitumor activity against human Calu6 cells harboring KRAS Q61K mutant xenografted in po dosed nude rat assessed as increase in tumor regression administered daily for 18 days starting from day 13 post tumor implantation and measured on day 31; format: functional, organism-based
Outline: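 Nude rats bearing Calu-6 (KRAS Q61K) human NSCLC xenografts received vehicle or drug p.o. daily at 15, 35, 75 or 150 mg/kg. Dosing began 13 days after tumor implantation and ran to day 31, i.e. 18 days of treatment. Tumor volumes were read out as %T/C or % regression versus vehicle on day 31. Body weight was also tracked.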

[17] = Toxicity in human Calu6 cells harboring KRAS Q61K mutant xenografted nude rat assessed as mortality at 15 to 150 mg/kg, po administered daily for 18 days starting from day 13 post tumor implantation and measured during compound dosing; format: organism-based; conditions: in vivo, 432 h
Outline: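 Nude rats bearing Calu-6 (KRAS Q61K) NSCLC xenografts were dosed orally once daily with vehicle or 15, 35, 75 or 150 mg/kg. Dosing ran from day 13 post-implant to day 31. Rats were monitored for mortality and signs of toxicity over the treatment period, alongside body weight.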

[18] = Cmax in nude rat xenografted with human Calu6 cells harboring KRAS Q61K mutant at 15 mg/kg, po administered daily for 18 days starting from day 13 post tumor implantation and measured on day 31; format: ADME, organism-based; set-up: dose 15 mg/kg, route oral; conditions: in vivo
Outline: (§1)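 Nude rats carrying Calu-6 (KRAS Q61K) NSCLC xenografts were dosed p.o. once daily at 15, 35, 75 or 150 mg/kg from day 13 to day 31 after implant. Plasma was collected after the last dose and drug concentration was measured. AUC and Cmax were calculated per dose on day 31.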

[19] = Cmax in nude rat xenografted with human Calu6 cells harboring KRAS Q61K mutant at 35 mg/kg, po administered daily for 18 days starting from day 13 post tumor implantation and measured on day 31; format: ADME, organism-based; set-up: dose 35 mg/kg, route oral; conditions: in vivo; outline: as §1
[20] = Tmax in nude rat xenografted with human Calu6 cells harboring KRAS Q61K mutant at 35 mg/kg, po administered daily for 18 days starting from day 13 post tumor implantation and measured on day 31; format: ADME, organism-based; conditions: in vivo
Outline: (§2)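 Calu-6 xenograft nude rats were dosed orally once daily at 15, 35, 75 or 150 mg/kg from day 13 after implantation to day 31. Plasma was collected after the last dose on day 31, drug concentrations were measured, and PK parameters including AUC were calculated for each dose.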

[21] = Cmax in nude rat xenografted with human Calu6 cells harboring KRAS Q61K mutant at 75 mg/kg, po administered daily for 18 days starting from day 13 post tumor implantation and measured on day 31; format: ADME, organism-based; set-up: dose 75 mg/kg, route oral; conditions: in vivo; outline: as §1
[22] = Tmax in nude rat xenografted with human Calu6 cells harboring KRAS Q61K mutant at 75 mg/kg, po administered daily for 18 days starting from day 13 post tumor implantation and measured on day 31; format: ADME, organism-based; conditions: in vivo; outline: as §2
[23] = Time of last measurable concentration in nude rat xenografted with human Calu6 cells harboring KRAS Q61K mutant at 75 mg/kg, po administered daily for 18 days starting from day 13 post tumor implantation and measured on day 31; format: ADME, organism-based; conditions: in vivo, 432 h; outline: as §2
[24] = Lipophilicity, log P of the compound at pH 6.5; format: physicochemical; conditions: buffer
[25] = Stability of the compound in human plasma assessed as parent compound remaining measured after 3 hrs; format: ADME, cell-free; conditions: read-out: Stability
Outline: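 Compound incubated in human plasma for 3 h; stability expressed as percent remaining intact.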

T1 sequence (P04049 whole entry): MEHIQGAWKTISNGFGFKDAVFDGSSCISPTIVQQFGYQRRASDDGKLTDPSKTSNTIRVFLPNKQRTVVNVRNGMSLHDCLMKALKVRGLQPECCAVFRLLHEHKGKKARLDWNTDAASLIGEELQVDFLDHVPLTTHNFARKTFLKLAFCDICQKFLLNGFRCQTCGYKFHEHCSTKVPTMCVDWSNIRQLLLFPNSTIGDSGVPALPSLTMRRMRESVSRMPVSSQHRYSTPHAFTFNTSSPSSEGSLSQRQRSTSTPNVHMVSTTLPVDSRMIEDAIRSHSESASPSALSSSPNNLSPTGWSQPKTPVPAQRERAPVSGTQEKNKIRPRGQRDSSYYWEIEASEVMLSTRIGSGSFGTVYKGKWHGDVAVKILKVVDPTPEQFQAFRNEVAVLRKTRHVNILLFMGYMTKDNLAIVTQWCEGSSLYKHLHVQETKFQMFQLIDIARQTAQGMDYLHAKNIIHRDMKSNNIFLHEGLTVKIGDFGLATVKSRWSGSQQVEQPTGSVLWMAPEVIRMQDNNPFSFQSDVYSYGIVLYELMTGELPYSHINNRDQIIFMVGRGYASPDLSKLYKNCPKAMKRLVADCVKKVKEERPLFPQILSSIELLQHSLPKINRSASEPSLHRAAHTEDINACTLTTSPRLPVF
Serine/threonine-protein kinase B-raf (Homo sapiens), P15056 [V600E], sequence (P15056 whole entry V600E, the tested form may be a part): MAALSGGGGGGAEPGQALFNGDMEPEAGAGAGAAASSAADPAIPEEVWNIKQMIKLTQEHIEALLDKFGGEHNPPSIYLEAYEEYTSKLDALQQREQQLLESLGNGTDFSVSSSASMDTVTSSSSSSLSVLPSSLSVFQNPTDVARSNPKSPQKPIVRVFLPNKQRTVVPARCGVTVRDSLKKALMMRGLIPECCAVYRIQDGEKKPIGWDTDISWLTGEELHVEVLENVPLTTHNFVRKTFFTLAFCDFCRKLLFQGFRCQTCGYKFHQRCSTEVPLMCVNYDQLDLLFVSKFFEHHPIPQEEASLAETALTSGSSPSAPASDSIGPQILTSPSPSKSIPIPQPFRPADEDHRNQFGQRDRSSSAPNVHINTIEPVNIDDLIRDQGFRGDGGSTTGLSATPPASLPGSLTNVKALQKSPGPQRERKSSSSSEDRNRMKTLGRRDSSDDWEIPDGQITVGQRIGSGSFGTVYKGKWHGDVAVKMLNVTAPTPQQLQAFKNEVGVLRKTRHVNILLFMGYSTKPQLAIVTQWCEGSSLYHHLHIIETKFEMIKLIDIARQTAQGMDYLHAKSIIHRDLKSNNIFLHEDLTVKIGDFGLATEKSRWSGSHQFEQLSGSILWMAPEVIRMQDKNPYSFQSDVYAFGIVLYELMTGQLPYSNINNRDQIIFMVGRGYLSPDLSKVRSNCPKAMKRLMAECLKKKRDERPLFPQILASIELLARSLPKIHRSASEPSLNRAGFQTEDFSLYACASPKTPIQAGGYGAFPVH

Cc1ccc(NC(=O)c2ccnc(C(F)(F)F)c2)cc1-c1cc(OCCO)nc(N2CCOCC2)c1 [NAPORAFENIB]
microsomal CLint [1]: 13.5 µL/min/mg
EC50 [2]: 14 to 50 nM
Papp A→B [3]: 9 ×10⁻⁶ cm/s
Papp B→A [4]: 19 ×10⁻⁶ cm/s
EC50 [5]: 160 nM
Activity [6]: > 98%
Activity [7]: > 98%
Kd [8]: 3.6 nM
Kd [9]: 10 nM
Cmax [10]: 500 nM
Cmax [11]: 400 nM
AUC(0-inf) [12]: 1.8 µM·h
clearance [13]: 19 mL/min/kg
clearance [14]: 31 mL/min/kg
bioavailability [15]: 79%
Activity [16]: Dose-dependent effect
Activity [17]: Non-Toxic
Cmax [18]: 878 nM
Cmax [19]: 2350 nM
Tmax [20]: 3 h
Cmax [21]: 8680 nM
Tmax [22]: 2 h
Tlast [23]: 24 h
logD [24]: > 3
remaining at 3 h [25]: > 90%
